36 sequences from the EternaBench riboswitch data can be followed below.

The subject of this data set is MS2 coat protein. The data set is described as follows: apparent Kd, MS2 coat protein; higher = weaker binding; RNA-MaP array; FMN 200 µM where present. The essentials:
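Apparent Kd: the median of filtered binding-curve fits from single clusters. Designs were transcribed on Illumina sequencing-chip clusters by stalled E. coli RNA polymerase and titrated with SNAP-549-labelled MS2 coat protein from 0.7 or 1.5 nM, doubling to 3 µM, in 100 mM Tris-HCl pH 7.5, 80 mM KCl, 4 mM MgCl2, BSA, DTT, yeast tRNA and Tween-20. Each series ran without and then with constant ligand, and green signal was normalised to red-channel RNA signal and control-cluster median Fmax.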

The mark [1] stands for this setting: designed as: OFF switch for flavin mononucleotide, no ligand.
Setting [2] is: ligand present: flavin mononucleotide, designed as: OFF switch for flavin mononucleotide.
The mark [3] stands for this setting: designed as: ON switch for flavin mononucleotide, no ligand.
[4] abbreviates: ligand present: flavin mononucleotide, designed as: ON switch for flavin mononucleotide.

Usually apparent Kd stands for the concentration giving half-maximal binding under the conditions of the assay. Consider “UAAAUUAACAAGAAGGCUAACAUGAGGAUCACCCAUGUUGUACAUGGAUAUAGAGGAUAUUGCUAAUAUUUAUUUAUCAUAAUU”, for which the “apparent Kd” value is 21.8 nM under setting [1] and 17.3 nM under setting [2].

Consider “UGGUACAUGGGAGGAUAUAGGUUGAUAACAUGAGGAUCACCCAUGUUAAAUAAGCCGAGAGGCUACUAGAAGGCCCAUGUACCU”, for which the “apparent Kd” value was 4.73 nM under setting [3] and 4.75 nM under setting [4].

As for “GCCAGGCAUGUAGGAUAUCCAUUGCGUCGCGAUGGAGAAGGGCAACACACAUGAGGAUCACCCAUGUGGUCACCCAUGUCGUGU”, the “apparent Kd” value under setting [1] is 217 nM and the “apparent Kd” value under setting [2] is 225 nM.

As for “UCAUAAAUUCGAGGAUAUCGGUGAUAAAGAAGACGAGAAGGCGAUUAGAGAGAGAUGUUUAUAGACAUGAGGAUCACCCAUGUU”, the “apparent Kd” value worked out at 30 nM under setting [3] and 24.8 nM under setting [4].

As to “UUCCAACAUGAGGAUCACCCAUGUCGGAAGCAUUAAGGAUAUGGGCGGCCGGUGGCUGAACCAGAAGGUAAGCCAG”, the “apparent Kd” value by setting is: under setting [3], 15.3 nM; under setting [4], 18.1 nM.

In the case of “GAGUUACAUGAGGAUCACCCAUGUUGUUUUGGAUAAGGAUAUAUGGUAGGAAGAGGAAUGAUAGAAGGUAUUAGGG”, the “apparent Kd” value was determined as 29.9 nM under setting [3] and 28.3 nM under setting [4].

In the case of “GAUGAGGUAGGAUAUACGAUAAUAUAGGGUAGAUAUAUAACACAUGAGGAUCACCCAUGUAGAAGGACCAGUAC”, the “apparent Kd” value under setting [1] was determined as 38.6 nM and the “apparent Kd” value under setting [2] amounted to 61.1 nM.

Consider “UAAAAUCAUGUAGGAUAUGCGUGGCGAAGCUAUGCAGAAGGACAUGAGGAUCACCCAUGUCUUACUGUGCGUACACAGUUAAAG”, for which the “apparent Kd” value was 16.7 nM under setting [1] and 79.5 nM under setting [2].

Turning to “AAGAAACAUGAGGAUCACCCAUGUCACCUCACACGAGGAUAUCUGAAUCGAUUAGAUUACGGAGAAGGCGUGAGAA”, the “apparent Kd” value reads like this: under setting [3], 30.2 nM; under setting [4], 18.3 nM.

As to “AAAAAAAAAAGACAGGAUAUCCAAAAAAAAACAUGAGGAUCACCCAUGUAAAAAAAAAAAAAAUGGGAGAAGGGUCAAAAAAAAAA”, the “apparent Kd” value runs as follows: under setting [3], 63.2 nM; under setting [4], 32.1 nM.

Take “CGAGACCUCACAGGAUAUGCUGGACUUUGUCCAGCAGAAGGGUGAAAACAUGAGGAUCACCCAUGUAUGGUCUCCAAAUUUAAG”: the “apparent Kd” value was determined as 195 nM under setting [3] and 13.2 nM under setting [4].

In the case of “AGUGUCAUCGAGAAGGCCUCAACAUGAGGAUCACCCAUGUUGCAAAAUGGGAGGAUAUCGCGCGCAAAACUACGUUUCGUAGCA”, the “apparent Kd” value came to 30.5 nM under setting [3] and 11.4 nM under setting [4].

Regarding “CACCAGCGAGGAUAUACACGUGGUCUCCACUCCCGGUGGUAACAUGAGGAUCACCCAUGUAGAAGGCGCAACAU”, the “apparent Kd” value runs as follows: under setting [1], 42 nM; under setting [2], 220 nM.

For the sequence “UAAUAAAACGAUCGGCGGUCCAUACAUGAGGAUCACCCAUGUAGAAGGCACUCUACAAAGUAGAGUGAGGAUAUACAAGAUCGA”, the “apparent Kd” value under setting [1] was determined as 15 nM and the “apparent Kd” value under setting [2] came to 258 nM.

For the sequence “UUGAAUUGAAACAUGAGGAUCACCCAUGUGUCAUAAUUGACAUAGGAUAUGUUUAUACUUUUAAAACAGAAGGAUGACGAUACU”, the “apparent Kd” value by setting is: under setting [3], 14.1 nM; under setting [4], 9.68 nM.

On to “UUAGAAUUGCAAGGAUAUCUAAUGUAGAUAGUAAGAGAAGGUGCUUGAUAGUUACAUGAGGAUCACCCAUGUAUUUGGGUUUAU”, for which the “apparent Kd” value is, setting by setting: under setting [3], 395 nM; under setting [4], 375 nM.

Regarding “GUGUUGUCAGGAUAUCUUACAUAACUAUCGUUGUUACCAUUGGAGAAGGGACAUGAGGAUCACCCAUGUUAUCC”, the “apparent Kd” value under setting [1] worked out at 22.3 nM and the “apparent Kd” value under setting [2] is 23.7 nM.

As for “GAUUUCGCAUGAGGAUAUGCUCCCGUUUCGGGAGCAGAAGGCAUGUCAUUAGACAUGAGGAUCACCCAUGUAGUUAAGAUUGAA”, the “apparent Kd” value runs as follows: under setting [3], 378 nM; under setting [4], 15.7 nM.

Turning to “UCUAUGUAGAUUCAUCAAUACAGUAAGGAUAUGAGAUACAUGAGGAUCACCCAUGUGCAUGUGGAUUAGAAGGUACAAUUAACU”, the “apparent Kd” value runs as follows: under setting [1], 293 nM; under setting [2], 188 nM.

Regarding “GGGUACAUCGGAGGAUAUCAUGUAAAUACAUGAGGAUCACCCAUGUCAAUGGAGACAUCGGAGAUUGAGAAGGCCGAUGUACCG”, the “apparent Kd” value runs as follows: under setting [3], 86.1 nM; under setting [4], 340 nM.

Take “GGUCUACAUGAGGAUCACCCAUGUCAGGAUAUCGUGUGUUUUUUUUCGGCCGCGCGUGCGAGAAGGGACGUCUU”: the “apparent Kd” value reads like this: under setting [1], 17.6 nM; under setting [2], 18.1 nM.

As for “GACUGACAUGAGGAUCACCCAUGUAUUCGAGCAUGAGGAUAUAUGACUCGUCAUCGGCGGAUAGAAGGCAUGGUUG”, the “apparent Kd” value is, setting by setting: under setting [3], 162 nM; under setting [4], 212 nM.

Turning to “GACUUUUCUGAGGAUAUUGCAUCAUACGAUUUAUAAGAAGGCAGAACAUGAGGAUCACCCAUGUGGGUUUUUAG”, the “apparent Kd” value runs as follows: under setting [1], 41.7 nM; under setting [2], 91.1 nM.

For the sequence “CAGGAUCAAGGAUAUCAUCGACGGAACAUGAGGAUCACCCAUGUGAUUGUGCUCUCCUUGUGAGAAGGUGGCGAAU”, the “apparent Kd” value by setting is: under setting [1], 38.5 nM; under setting [2], 36.7 nM.

With “UUAAAUCAUGUAGGAUAUGCAUGGCGAAGCUACGCAGAAGGACAUGAGGAUCACCCAUGUUCUAGCUACCGAGUUCGGUGGCAA”, the “apparent Kd” value was determined as 20.2 nM under setting [1] and 83.8 nM under setting [2].

In the case of “GCCUGCUGGCGAGGAUAUUCUGUGCGGUUCCGGCUCGUGUCUGUUACAUGAGGAUCACCCAUGUGGGAGAAGGUGUCUGCGGCC”, the “apparent Kd” value was found to be 7.66 nM under setting [1] and 8.34 nM under setting [2].

Take “GGUGCGUUUGUGAGGAUAUGCUGGUCCUUGGUUCUGCAGAAGGCACAUGAGGAUCACCCAUGUGGUGUCGUACC”: the “apparent Kd” value reads like this: under setting [1], 77 nM; under setting [2], 162 nM.

As for “CCUGUGUGAGGAUAUGGUGUUGGAAAAAAGGAAUAGCUCCUCCAGAAGGCACAUGAGGAUCACCCAUGUCGUGG”, the “apparent Kd” value reads like this: under setting [1], 21.4 nM; under setting [2], 53.2 nM.

“GAUUUGUGAGGAUAUACAUGAGGAUCACCCAUGUGUGUCCAUACGCGUGAGUCUUCGUGUAGAAGGCGCGGGUC”: the “apparent Kd” value came out at 15.5 nM under setting [1] and 15.9 nM under setting [2].

In the case of “GCAGGAUAAGUGAGGAUAUACCUAUGGAUACAUAGGUAGAAGGUACAUGAGGAUCACCCAUGUUCCUCACCUGC”, the “apparent Kd” value was determined as 9.54 nM under setting [1] and 10.1 nM under setting [2].

Consider “UUACCCUCAGUAAGGAUAUCUUUAUCUGCUGAUUUAGAGAAGGUACAUGAGGAUCACCCAUGUGCGAUUGGGCA”, for which the “apparent Kd” value under setting [1] was 80.3 nM and the “apparent Kd” value under setting [2] is 501 nM.

For “GGAUGACAAAGUCAUCCUAAACGAACAUGAGGAUCACCCAUGUAGGAUAUGCUACACAAAGUGUAGCAGAAGGACAUGUGCCUU”, the “apparent Kd” value reads like this: under setting [1], 37.1 nM; under setting [2], 269 nM.

Take “AUAAGUGAAAGCUAAAGAUUAGCCGAGGAUAUACAUGAGGAUCACCCAUGUAAGGGUCGCCUUCUGUAGAAGGCGGCGGUCUAG”: the “apparent Kd” value under setting [1] worked out at 40.5 nM and the “apparent Kd” value under setting [2] was 76.5 nM.

Regarding “ACAUGAGGAUCACCCAUGUAUUCAUAGGAUAUACAACAUGAGUUUCAUUCAUGUAAACAUGUAUUGUAGAAGGAUGUUACAUGU”, the “apparent Kd” value under setting [1] is 13.6 nM and the “apparent Kd” value under setting [2] is 15 nM.

Take “GGAUGACAAAGUCAUCCUUAACGAACAUGAGGAUCACCCAUGUAGGAUAUGCUACUCAAAGAGUAGCAGAAGGACAUGUGUCUU”: the “apparent Kd” value reads like this: under setting [1], 31.1 nM; under setting [2], 159 nM.

“GCGUAAUAGAUCCUAUUUAUCUACAUGAGGAUCACCCAUGUGCAGGAUAUGCUAUAAUUUAAUAAGCAGAAGGGCAAUUUCCGC”: the “apparent Kd” value reads like this: under setting [1], 73.3 nM; under setting [2], 159 nM.
